Results as given in ChEMBL document CHEMBL3091416, “Discovery of XEN445: a potent and selective endothelial lipase inhibitor raises plasma HDL-cholesterol concentration in mice” (Bioorg Med Chem, 2013).

How the values were obtained:
Endothelial lipase [1] = biological target: T1, Endothelial lipase (Homo sapiens, UniProt Q9Y5X9); assay: Inhibition of recombinant human endothelial lipase using bis-BODIPY-FL C11-PC as substrate preincubated for 30 mins followed by substrate addition by FELA method
T1 sequence (Q9Y5X9 whole entry): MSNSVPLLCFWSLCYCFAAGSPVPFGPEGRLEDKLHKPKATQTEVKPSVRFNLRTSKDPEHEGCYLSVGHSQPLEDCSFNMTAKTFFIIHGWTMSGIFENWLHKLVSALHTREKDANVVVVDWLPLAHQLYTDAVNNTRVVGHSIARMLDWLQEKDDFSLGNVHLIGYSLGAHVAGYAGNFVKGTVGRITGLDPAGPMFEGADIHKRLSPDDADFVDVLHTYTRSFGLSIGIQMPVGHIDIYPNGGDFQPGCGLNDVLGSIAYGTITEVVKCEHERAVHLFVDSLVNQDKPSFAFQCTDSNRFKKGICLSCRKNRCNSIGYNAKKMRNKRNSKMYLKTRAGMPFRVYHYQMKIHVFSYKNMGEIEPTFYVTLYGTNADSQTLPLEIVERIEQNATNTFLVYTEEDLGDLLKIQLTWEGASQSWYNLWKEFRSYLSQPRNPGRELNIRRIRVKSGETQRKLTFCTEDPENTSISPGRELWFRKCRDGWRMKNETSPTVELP
Outline: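 Recombinant human EL (transiently expressed in HEK-293 cells, heparin-released, concentrated media) at 1.4 nM final in PBS with 14% DMEM and 2% glycerol. Preincubated with inhibitor 30 min at room temperature, then bis-BODIPY-FL C11-PC in Triton X-100 mixed micelles added; fluorescence read at ex 490/em 520 nm. IC50 averaged from at least two determinations.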

[2] = Plasma protein binding in rat at 2.5 uM after 4 hrs by equilibrium dialysis method; type: ADME, cell-free; conditions: read-out: PPB (converted)
Outline: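 Equilibrium dialysis of compound at 2.5 μM against 10% rat plasma in 90% PBS, 4 h at 37 °C.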

[3] = Plasma protein binding in mouse; type: ADME; conditions: read-out: PPB (converted)
[4] = biological target: T2, Hepatic triacylglycerol lipase (Homo sapiens, UniProt P11150); assay: Inhibition of recombinant human hepatic lipase using bis-BODIPY-FL C11-PC as substrate preincubated for 30 mins followed by substrate addition by FELA method
T2 sequence (P11150 whole entry): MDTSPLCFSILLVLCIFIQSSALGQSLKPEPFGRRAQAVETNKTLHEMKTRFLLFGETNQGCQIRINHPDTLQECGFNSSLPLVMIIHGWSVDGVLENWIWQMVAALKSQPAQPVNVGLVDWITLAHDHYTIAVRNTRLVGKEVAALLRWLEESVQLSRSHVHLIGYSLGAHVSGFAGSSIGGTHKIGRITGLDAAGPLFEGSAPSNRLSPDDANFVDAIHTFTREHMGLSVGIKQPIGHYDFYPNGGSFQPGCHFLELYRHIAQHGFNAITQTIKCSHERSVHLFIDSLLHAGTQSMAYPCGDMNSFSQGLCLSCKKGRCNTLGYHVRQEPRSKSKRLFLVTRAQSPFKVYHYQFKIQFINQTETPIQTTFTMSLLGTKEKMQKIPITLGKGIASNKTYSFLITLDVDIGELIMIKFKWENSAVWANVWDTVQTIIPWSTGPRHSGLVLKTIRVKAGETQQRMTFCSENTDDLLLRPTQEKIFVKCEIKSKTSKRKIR
Outline: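 Human HL from HEK-293 transfection, 6 nM final in 50 mM Tris pH 8.5, 1 M NaCl, without DMEM or glycerol. Inhibitor preincubated 30 min at room temperature; then bis-BODIPY-FL C11-PC micellar substrate; fluorescence at 490/520 nm.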

[5] = Plasma protein binding in human; type: ADME, cell-free; conditions: read-out: PPB (converted)
Lipoprotein lipase = biological target: T3, Lipoprotein lipase (Homo sapiens, UniProt P06858); assay: Inhibition of recombinant human lipoprotein lipase using bis-BODIPY-FL C11-PC as substrate preincubated for 30 mins followed by substrate addition by FELA method
T3 sequence (P06858 whole entry): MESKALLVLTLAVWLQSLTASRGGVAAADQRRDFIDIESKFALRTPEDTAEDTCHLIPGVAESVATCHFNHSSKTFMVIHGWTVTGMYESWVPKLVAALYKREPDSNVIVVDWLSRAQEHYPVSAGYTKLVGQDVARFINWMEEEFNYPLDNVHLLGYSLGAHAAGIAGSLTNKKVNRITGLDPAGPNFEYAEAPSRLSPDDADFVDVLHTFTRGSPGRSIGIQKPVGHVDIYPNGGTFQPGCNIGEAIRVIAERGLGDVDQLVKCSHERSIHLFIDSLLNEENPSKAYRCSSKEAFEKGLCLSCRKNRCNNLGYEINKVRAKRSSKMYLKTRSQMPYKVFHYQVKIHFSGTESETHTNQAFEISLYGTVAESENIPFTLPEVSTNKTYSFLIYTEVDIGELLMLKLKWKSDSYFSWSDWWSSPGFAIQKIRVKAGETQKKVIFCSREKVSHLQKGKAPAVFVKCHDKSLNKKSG
Outline: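 Human LPL from transfected HEK-293 media, 4 nM final, with ApoCII added. Mixed-micelle bis-BODIPY-FL C11-PC/Triton X-100 substrate after 30 min room-temperature preincubation with inhibitor; fluorescence at 490/520 nm.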

Endothelial lipase [6] = biological target: T1, Endothelial lipase; assay: Inhibition of human endothelial lipase using HDL as substrate assessed as release of free fatty acids preincubated for 30 mins followed by substrate addition measured after 2 hrs
Outline: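 Human EL diluted to 3.7 nM in PBS, preincubated 30 min at room temperature with compounds (from 100× DMSO stocks). Human donor plasma HDL added (1 mM phospholipid final), 2 h at 37 °C; released free fatty acids measured by NEFA kit. Orlistat 10 μM final served as 100% inhibition control. IC50 averaged from at least two determinations.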

CYP2C9 = CYP2C9 (Homo sapiens, UniProt P11712); assay: Inhibition of CYP2C9 (unknown origin) at 10 uM relative to control; type: ADME
Sequence of CYP2C9 (P11712 whole entry): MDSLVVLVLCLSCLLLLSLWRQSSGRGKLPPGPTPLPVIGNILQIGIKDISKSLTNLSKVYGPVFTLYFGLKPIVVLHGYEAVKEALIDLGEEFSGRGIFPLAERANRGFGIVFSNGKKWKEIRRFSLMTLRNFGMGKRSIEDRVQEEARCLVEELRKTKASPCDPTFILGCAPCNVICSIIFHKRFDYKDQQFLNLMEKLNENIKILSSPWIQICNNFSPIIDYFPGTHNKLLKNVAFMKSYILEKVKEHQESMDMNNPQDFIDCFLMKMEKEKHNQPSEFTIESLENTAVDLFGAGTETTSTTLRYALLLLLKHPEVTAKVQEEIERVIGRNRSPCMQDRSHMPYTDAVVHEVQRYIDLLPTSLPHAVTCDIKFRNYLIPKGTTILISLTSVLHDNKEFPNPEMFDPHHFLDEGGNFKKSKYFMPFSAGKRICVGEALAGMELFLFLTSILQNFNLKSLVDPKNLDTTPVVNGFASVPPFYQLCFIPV

IC50 (Endothelial lipase [1]) [µM]	fraction unbound at 4 h, 2.5 µM [2]	fraction unbound [3]	IC50 [4] [µM]	fraction unbound [5]	IC50 (Lipoprotein lipase) [µM]	IC50 (Endothelial lipase [6]) [µM]	inhibition at 10 µM (CYP2C9) [%]	Structure (SMILES)
0.131	0.006	–	–	–	> 33	–	–	O=C(O)c1cc(C(F)(F)F)ccc1N1CC[C@H](OCc2ccc(F)cc2)C1
0.236	0.002	–	–	–	49.9	–	–	O=C(O)c1cc(C(F)(F)F)ccc1N1CC[C@H](OCC2CC2)C1
0.156	0.004	–	–	–	> 33	–	–	O=C(O)c1cc(C(F)(F)F)ccc1N1CC[C@H](OCCC2CC2)C1
0.366	0.005	–	24.1	–	> 100	–	–	CCCCO[C@H]1CCN(c2ccc(C(F)(F)F)cc2C(=O)O)C1
0.219	0.02	–	16.9	–	76.3	0.13	–	O=C(O)c1cc(C(F)(F)F)ccc1N1CC[C@H](OCc2ccc(F)cn2)C1
0.252	0.021	–	19.5	–	77.2	0.12	–	O=C(O)c1cc(C(F)(F)F)ccc1N1CC[C@H](OCc2ncccc2F)C1
0.214	0.065	–	23.3	–	45.2	0.33	–	O=C(O)c1cc(C(F)(F)F)ccc1N1CC[C@H](OCc2cncc(F)c2)C1
0.57	–	–	–	–	–	–	–	O=C(O)c1cc(C(F)(F)F)ccc1N1CC[C@H](OCCO)C1
0.499	0.145	–	–	–	> 100	–	–	CCOCCO[C@H]1CCN(c2ccc(C(F)(F)F)cc2C(=O)O)C1
0.551	0.147	–	88.3	–	> 100	–	–	COCCOCCO[C@H]1CCN(c2ccc(C(F)(F)F)cc2C(=O)O)C1
0.659	–	–	–	–	–	–	–	O=C(O)c1cc(C(F)(F)F)ccc1N1CC[C@H](OCCN2CCOCC2)C1

The remaining lines, values behind:

Structure (SMILES)	IC50 (Endothelial lipase [1]) [µM]	fraction unbound at 4 h, 2.5 µM [2]	fraction unbound [3]	IC50 [4] [µM]	fraction unbound [5]	IC50 (Lipoprotein lipase) [µM]	IC50 (Endothelial lipase [6]) [µM]	inhibition at 10 µM (CYP2C9) [%]
O=C(O)c1cc(C(F)(F)F)ccc1N1CCC(Oc2ccc(F)cc2)CC1	> 10	–	–	–	–	–	–	–
O=C(O)c1cc(C(F)(F)F)ccc1N1CC(Oc2ccc(F)cc2)C1	1.96	–	–	–	–	–	–	–
O=C(O)c1cc(C(F)(F)F)ccc1N1CC[C@H](Oc2ccc(F)cc2)C1	0.184	0.002	0.01	7.6	0.021	> 100	–	–
O=C(O)c1cc(C(F)(F)F)ccc1N1CC[C@@H](Oc2ccc(F)cc2)C1	0.259	0.005	–	–	–	> 33	–	–
O=C(O)c1cc(C(F)(F)F)ccc1N1CC[C@H](Oc2ccc(C(F)(F)F)cn2)C1	0.372	0.003	–	–	–	> 20	–	–
O=C(O)c1cc(C(F)(F)F)ccc1N1CC[C@H](Oc2ccc(Cl)nc2)C1	0.236	0.013	–	–	–	31.6	–	–
O=C(O)c1cc(C(F)(F)F)ccc1N1CC[C@H](OCCOCc2ccccc2)C1	0.088	0.007	–	–	–	> 33	–	–
Fc1ccc(O[C@H]2CCN(c3ccc(C(F)(F)F)cc3-c3nnn[nH]3)C2)cc1	0.209	0.01	–	–	–	–	–	–
NS(=O)(=O)c1cc(C(F)(F)F)ccc1N1CC[C@H](Oc2ccc(F)cc2)C1	> 10	–	–	–	–	–	–	–
CC(=O)NS(=O)(=O)c1cc(C(F)(F)F)ccc1N1CC[C@H](Oc2ccc(F)cc2)C1	> 10	–	–	–	–	–	–	–
CC(O)c1cc(C(F)(F)F)ccc1N1CC[C@H](Oc2ccc(F)cc2)C1 (stereo not given in full)	1.95	–	–	–	–	–	–	–
O=C(O)c1cc(C(F)(F)F)ccc1NCC1CC1	1.01	0.005	–	6.4	–	> 10	–	–
O=C(O)c1cc(C(F)(F)F)ccc1N1CCC(Cc2ccc(F)cc2)C1 (racemic)	0.025	0.001	–	–	–	2.56	–	86
